{"source": "paper PMC2916699", "about": "(Journal of molecular biology, 2009)", "note": "Where a SMILES comes first, the peptide text is derived from it. The star is where a group is joined. Dansyl = CN(C)c1cccc2c(S(=O)(=O)*)cccc12", "data": [{"molecular_target": "T1, protein farnesyltransferase (FTase) (Rattus norvegicus, UniProt Q02293+Q04631)", "assay": "Steady state continuous dansyl fluorescence assay, kcat/Km peptide", "format": "biochemical", "details": "initial library, multiple-turnover substrates; 10 μM FPP, 0.4–10 μM dansylated peptide, 25–300 nM FTase, 50 mM HEPPSO pH 7.8, 5 mM TCEP, 5 mM MgCl2, 10 μM ZnCl, 25 °C", "method_in_brief": "(§1)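 Dansyl-TKCxxx peptides (0.4–10 μM) with saturating FPP 10 μM, 50 mM HEPPSO pH 7.8, 5 mM TCEP, 5 mM MgCl2, 10 μM ZnCl, 25 °C. FTase (25–300 nM) started the reaction. Dansyl fluorescence (ex 340, em 520 nm) followed to endpoint (~2–6 h). Rates converted to product using endpoint fluorescence. kcat/Km from linear or Michaelis–Menten fit of V/[E] versus peptide.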", "units": {"kcat/Km": "M⁻¹ s⁻¹"}, "values": [{"compound": "CVLQ", "kcat/Km": "780 ± 30"}, {"compound": "CLML", "kcat/Km": "150 ± 20"}, {"compound": "CGLF", "kcat/Km": "450 ± 60"}, {"compound": "CNLM", "kcat/Km": "1000 ± 300"}, {"compound": "CSVQ", "kcat/Km": "1200 ± 400"}, {"compound": "CGIA", "kcat/Km": "160 ± 50"}, {"compound": "CTVF", "kcat/Km": "1300 ± 100"}, {"compound": "CQTA", "kcat/Km": "530 ± 20"}, {"compound": "CVQM", "kcat/Km": "270 ± 30"}, {"compound": "CGLY", "kcat/Km": "1000 ± 100"}]}, {"molecular_target": "T1, protein farnesyltransferase (FTase)", "assay": "Steady state continuous dansyl fluorescence assay, kcat/Km peptide", "format": "biochemical", "details": "targeted library, multiple-turnover substrates; dansyl fluorescence, 25 °C", "method_in_brief": "as §1", "units": {"kcat/KM^peptide": "M⁻¹ s⁻¹"}, "values": [{"compound": "CEIQ", "kcat/KM^peptide": "3100 ± 600"}, {"compound": "CHIQ", "kcat/KM^peptide": "2200 ± 600"}, {"compound": "CGVV", "kcat/KM^peptide": "90 ± 30"}, {"compound": "CYIS", "kcat/KM^peptide": "12000 ± 5000"}, {"compound": "CALV", "kcat/KM^peptide": "100 ± 20"}, {"compound": "CVHF", "kcat/KM^peptide": "460 ± 40"}, {"compound": "CNLK", "kcat/KM^peptide": "6300 ± 1600"}, {"compound": "CKIV", "kcat/KM^peptide": "870 ± 70"}, {"compound": "CYLA", "kcat/KM^peptide": "4700 ± 300"}, {"compound": "CFTN", "kcat/KM^peptide": "970 ± 70"}, {"compound": "CFPS", "kcat/KM^peptide": "4700 ± 500"}, {"compound": "CLLV", "kcat/KM^peptide": "100 ± 60"}, {"compound": "CHVQ", "kcat/KM^peptide": "4500 ± 800"}, {"compound": "CHIM", "kcat/KM^peptide": "3300 ± 400"}, {"compound": "CHLS", "kcat/KM^peptide": "460 ± 20"}, {"compound": "CFVN", "kcat/KM^peptide": "2100 ± 700"}, {"compound": "CTVS", "kcat/KM^peptide": "5800 ± 1200"}, {"compound": "CHLM", "kcat/KM^peptide": "2000 ± 300"}, {"compound": "CTIV", "kcat/KM^peptide": "7200 ± 800"}, {"compound": "CDVK", "kcat/KM^peptide": "3600 ± 800"}, {"compound": "CSLH", "kcat/KM^peptide": "210 ± 10"}, {"compound": "CSLA", "kcat/KM^peptide": "2500 ± 300"}, {"compound": "CHVM", "kcat/KM^peptide": "10000 ± 8000"}, {"compound": "CALQ", "kcat/KM^peptide": "12000 ± 2000"}]}, {"molecular_target": "T1, protein farnesyltransferase (FTase)", "assay": "not given", "format": "biochemical", "details": "single-turnover only (STO) peptides, initial library; 0.4–0.8 μM FTase, 50–100 μM dansylated peptide, 0.1–0.2 μM FPP, 50 mM HEPPSO pH 7.8, 5 mM MgCl2, 2 mM TCEP, 25 °C", "method_in_brief": "(§2)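 Stopped-flow, pre-mix levels: FTase (0.8–1.6 μM) with FPP (0.2–0.4 μM) in HEPPSO pH 7.8, MgCl2, TCEP, plus a phosphate mop (PNPase 0.5 units mL−1, 15 mM 7-methylguanosine). This is mixed 1:1 with dansylated peptide (100 or 200 μM) containing MDCC-labelled A197C PBP (5–10 μM), inorganic pyrophosphatase and the mop. Emission is followed at 450 nm, and a single-exponential fit gives kfarn.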", "units": {"kfarn": "s⁻¹"}, "values": [{"compound": "CAKS", "kfarn": "2.3 ± 0.2"}, {"compound": "TKCYSN", "kfarn": "0.0025 ± 0.0002"}, {"compound": "CVSS", "kfarn": "0.097 ± 0.009"}, {"compound": "CVLL", "kfarn": "0.83 ± 0.08"}, {"compound": "CSEA", "kfarn": "0.020 ± 0.002"}, {"compound": "CPLG", "kfarn": "0.019 ± 0.001"}, {"compound": "CAVL", "kfarn": "0.91 ± 0.09"}]}, {"molecular_target": "T1, protein farnesyltransferase (FTase)", "assay": "not given", "format": "biochemical", "details": "single-turnover only (STO) peptides, initial library; 0.4–0.8 μM FTase, 50–100 μM dansylated peptide, 0.1–0.2 μM FPP, 50 mM HEPPSO pH 7.8, 5 mM MgCl2, 2 mM TCEP, 25 °C; listed as TKCYSN", "method_in_brief": "as §2", "units": {"kfarn": "s⁻¹"}, "values": [{"compound": "TKCYSN", "kfarn": 0.0025}]}, {"molecular_target": "FTase·I2 complex (Rattus norvegicus, UniProt Q02293+Q04631)", "assay": "Peptide binding affinity by fluorescence anisotropy", "details": "not given", "units": {"Kd": "nM"}, "values": [{"compound": "CC[C@H](C)[C@H](NC(=O)[C@H](CS)NC(=O)[C@H](CCCCN)NC(=O)[C@@H](NS(=O)(=O)c1cccc2c(N(C)C)cccc12)[C@@H](C)O)C(=O)N[C@H](C(=O)N[C@@H](C)C(=O)O)C(C)C", "note": "[CIVA] (Dansyl-TKCIVA-OH)", "Kd": "5 ± 2"}, {"compound": "CC[C@H](C)[C@H](NC(=O)[C@H](CO)NC(=O)[C@H](CS)NC(=O)[C@H](CCCCN)NC(=O)[C@@H](NS(=O)(=O)c1cccc2c(N(C)C)cccc12)[C@@H](C)O)C(=O)N[C@@H](CCSC)C(=O)O", "note": "[CSIM] (Dansyl-TKCSIM-OH)", "Kd": "6 ± 2"}]}]}
